How the values were obtained:
[1] = Induction of oxidative burst in polymorphonuclear leukocytes (unknown origin) isolated from buffy coat at 10 uM after 40 mins by fluorescence assay relative to ingenol mebutate; format: functional
In short: (§1)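 PMN isolated and purified from fresh buffy coats, then incubated 40 min at ambient temperature with titrated compound (top concentration 10 µM) premixed with hydroethidine. Respiratory burst read as fluorescence in relative light units, emission 579 nm, excitation 485 nm. EC50 and Emax are expressed relative to the maximum effect of the ingenol mebutate reference.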

Keratinocyte [2] = assay: Induction of IL-8 release in human primary epidermal keratinocytes after 6 hrs by HTRF assay relative to ingenol mebutate; format: functional
[3] = Chemical stability of the compound in aqueous buffer assessed as drug recovery after 16 hrs at pH 7.4 by HPLC analysis; format: physicochemical; conditions: read-out: Drug recovery
In short: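 DMSO stock diluted with pre-heated (37 °C) aqueous buffer pH 7.4 to at most 30% v/v organic content, then shaken. Held in the HPLC autosampler at 37 °C, first injected within 5 min, then injected repeatedly over 16 h. Recovery taken from the fall in compound peak area, UV detection normally at 270 nm.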

Keratinocyte [4] = assay: Induction of IL-8 release in human primary epidermal keratinocytes after 6 hrs by HTRF assay; format: functional, cell-based
Keratinocyte [5] = assay: Induction of TNFalpha release in human primary epidermal keratinocytes after 6 hrs; format: functional, cell-based
In short: (§2)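 Human adult log-phase primary epidermal keratinocytes subcultured at 10,000 cells/well. Incubated with titrated compound for 6 h at 37 °C in humidified 95% air/5% CO2. Secreted cytokines quantified on 4-spot cytokine plates. EC50 is the concentration giving 50% of the maximum effect of the ingenol mebutate reference. Emax is maximal response relative to that reference.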

[6] = Induction of oxidative burst in polymorphonuclear leukocytes (unknown origin) isolated from buffy coat after 40 mins by fluorescence assay; format: functional, cell-based; in short: as §1
Keratinocyte [7] = assay: Induction of TNFalpha release in human primary epidermal keratinocytes after 6 hrs relative to ingenol mebutate; format: functional; in short: as §2
[8] = Induction of necrosis in human HeLa cells after 30 mins by resazurin assay; format: cell-based; conditions: read-out: LC50
In short: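 HeLa cells exposed to increasing ester concentrations up to 400 µM for 30 min at 37 °C. Remaining metabolic activity then read with a resazurin-based dye. LC50 is the concentration causing 50% loss of metabolic activity.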

[9] = biological target: Protein kinase C delta type (Homo sapiens, UniProt Q05655); assay: Activation of PKCdelta (unknown origin) using phosphatidylserine […]
In short: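 PKCdelta assayed in vitro by phosphorylation of a PKC peptide substrate, with 0.05 mg/mL phosphatidylserine and no diacylglycerol so stimulation could be seen. Compounds serially diluted at semilogarithmic intervals, twelve points from 10 µM. Reaction started by adding ATP.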

Protein kinase C delta type, sequence (Q05655 whole entry): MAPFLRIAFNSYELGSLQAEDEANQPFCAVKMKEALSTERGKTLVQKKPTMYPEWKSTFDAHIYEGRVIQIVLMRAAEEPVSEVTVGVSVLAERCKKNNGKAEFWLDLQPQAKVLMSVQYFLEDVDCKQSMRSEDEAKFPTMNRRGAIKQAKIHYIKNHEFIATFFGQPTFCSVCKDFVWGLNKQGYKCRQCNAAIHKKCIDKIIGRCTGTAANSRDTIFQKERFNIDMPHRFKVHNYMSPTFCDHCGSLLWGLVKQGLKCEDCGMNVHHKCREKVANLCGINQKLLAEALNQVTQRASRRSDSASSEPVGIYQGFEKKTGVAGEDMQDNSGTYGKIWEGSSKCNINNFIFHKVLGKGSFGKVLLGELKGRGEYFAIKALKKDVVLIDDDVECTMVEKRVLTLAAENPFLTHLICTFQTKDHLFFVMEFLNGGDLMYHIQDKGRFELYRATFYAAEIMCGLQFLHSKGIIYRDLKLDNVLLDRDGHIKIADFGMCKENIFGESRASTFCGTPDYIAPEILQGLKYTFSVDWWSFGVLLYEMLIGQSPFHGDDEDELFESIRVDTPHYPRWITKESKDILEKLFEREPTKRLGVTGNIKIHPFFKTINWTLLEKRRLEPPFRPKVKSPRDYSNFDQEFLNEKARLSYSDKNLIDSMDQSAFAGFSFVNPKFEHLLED

Row | EC50 [9] | Compound | Emax at 10 µM [1] | Emax (Keratinocyte [2]) | remaining at 16 h [3] | EC50 (Keratinocyte [4]) | EC50 (Keratinocyte [5]) | EC50 [6] | Emax (Keratinocyte [7]) | CC50 at 0.5 h [8] | EC50 ([9]; read-out: EC50)
1 | – | CCCC(=O)O[C@H]1C(C)=C[C@]23C(=O)[C@@H](C=C(CO)[C@@H](O)[C@]12O)[C@H]1[C@@H](C[C@H]3C)C1(C)C | 88% | 115% | 18% | 313 nM | 318 nM | 25 nM | 87% | – | –
2 | – | CC1=C[C@]23C(=O)[C@@H](C=C(CO)[C@@H](O)[C@]2(O)[C@H]1OC(=O)C1CCCCC1)[C@H]1[C@@H](C[C@H]3C)C1(C)C | 104% | 43% | 35% | 10000 nM | 10000 nM | 6 nM | 47% | 112000 nM | –
3 | – | CC(C)=CC(=O)O[C@H]1C(C)=C[C@]23C(=O)[C@@H](C=C(CO)[C@@H](O)[C@]12O)[C@H]1[C@@H](C[C@H]3C)C1(C)C | 109% | 74% | 55% | 86 nM | 66 nM | 4.3 nM | 82% | 283000 nM | –
4 | – | CC1=C[C@]23C(=O)[C@@H](C=C(CO)[C@@H](O)[C@@]24OC(=O)CO[C@@H]14)[C@H]1[C@@H](C[C@H]3C)C1(C)C | – | – | 25% | 10000 nM | 10000 nM | 10000 nM | – | – | –
5 | – | CC1=C[C@]23C(=O)[C@@H](C=C(CO)[C@@H](O)[C@@]24OC(=O)O[C@@H]14)[C@H]1[C@@H](C[C@H]3C)C1(C)C | 124% | 109% | – | 171 nM | 253 nM | 181 nM | 112% | 400000 nM | –
6 | – | C/C=C(/C)C(=O)O[C@H]1C(C)=C[C@]23C(=O)[C@@H](C=C(COC)[C@@H](O)[C@]12O)[C@H]1[C@@H](C[C@H]3C)C1(C)C | – | – | 77% | 10000 nM | 10000 nM | 10000 nM | – | 400000 nM | –
7 | – | CC1=C[C@]23C(=O)[C@@H](C=C(CO)[C@@H](O)[C@]2(O)[C@H]1OC(=O)C1CCC1)[C@H]1[C@@H](C[C@H]3C)C1(C)C | 111% | 55% | 10% | 882 nM | 450 nM | 10 nM | 60% | – | –
8 | – | CC1=C[C@]23C(=O)[C@@H](C=C(CO)[C@@H](O)[C@]2(O)[C@H]1OC(=O)C12C[C@@H]4C[C@@H](C[C@H]1C4)C2)[C@H]1[C@@H](C[C@H]3C)C1(C)C | 136% | 65% | 70% | 27 nM | 36 nM | 8.3 nM | 55% | 77000 nM | –
9 | – | C/C=C(/C)C(=O)O[C@H]1C(C)=C[C@@]23C(=O)[C@H]([C@H]4[C@@H](C[C@H]2C)C4(C)C)[C@H]2O[C@@]2(CO)[C@@H](O)[C@]13O | 114% | 119% | – | 320 nM | 367 nM | 50 nM | 156% | – | –
10 | – | C/C=C/C(=O)O[C@H]1C(C)=C[C@]23C(=O)[C@@H](C=C(CO)[C@@H](O)[C@]12O)[C@H]1[C@@H](C[C@H]3C)C1(C)C | 110% | 93% | 0% | 821 nM | 802 nM | 9.1 nM | 91% | – | –
11 | – | CC1=C[C@]23C(=O)[C@@H](C=C(CO)[C@@H](O)[C@]2(O)[C@H]1OC(=O)C1CC1)[C@H]1[C@@H](C[C@H]3C)C1(C)C | 112% | 83% | 30% | 256 nM | 243 nM | 26 nM | 81% | – | –
12 | – | CC1=C[C@]23C(=O)[C@@H](C=C(CO)[C@@H](O)[C@]2(O)[C@H]1OC(=O)/C(C)=C\c1ccc(C)cc1)[C@H]1[C@@H](C[C@H]3C)C1(C)C | 126% | 87% | 45% | 2.1 nM | 3.1 nM | 5.9 nM | 101% | 109000 nM | –
13 | – | C=C(CC)C(=O)O[C@H]1C(C)=C[C@]23C(=O)[C@@H](C=C(CO)[C@@H](O)[C@]12O)[C@H]1[C@@H](C[C@H]3C)C1(C)C | 102% | 100% | 30% | 21 nM | 29 nM | 5.2 nM | 101% | 129000 nM | –
14 | – | CC1=C[C@]23C(=O)[C@@H](C=C(CO)[C@@H](O)[C@]2(O)[C@H]1OCC(=O)OC(C)(C)C)[C@H]1[C@@H](C[C@H]3C)C1(C)C | 111% | – | 95% | 10000 nM | 10000 nM | 3300 nM | – | 311000 nM | –
15 | – | CC1=C[C@]23C(=O)[C@@H](C=C(CO)[C@@H](O)[C@]2(O)[C@H]1O)[C@H]1[C@@H](C[C@H]3C)C1(C)C [INGENOL] | – | – | > 95% | 10000 nM | 10000 nM | 10000 nM | – | > 400000 nM | –
16 | Not Active | C/C=C(/C)C(=O)O[C@H]1C(C)=C[C@@]23C(=O)[C@H]([C@H]4[C@@H](C[C@H]2C)C4(C)C)[C@H](F)C(CO)=C[C@]13O | – | 57% | > 95% | 1130 nM | 1210 nM | 1240 nM | 67% | – | –
17 | – | CC1=C[C@]23C(=O)[C@@H](C=C(CO)[C@@H](O)[C@]2(O)[C@H]1OC(=O)C(C)C)[C@H]1[C@@H](C[C@H]3C)C1(C)C | 104% | 63% | 30% | 120 nM | 112 nM | 19 nM | 72% | – | –
18 | – | CC#CC(=O)O[C@H]1C(C)=C[C@]23C(=O)[C@@H](C=C(CO)[C@@H](O)[C@]12O)[C@H]1[C@@H](C[C@H]3C)C1(C)C | 112% | – | 5% | 10000 nM | 10000 nM | 17 nM | – | – | –
19 | – | C=C(C)C(=O)O[C@H]1C(C)=C[C@]23C(=O)[C@@H](C=C(CO)[C@@H](O)[C@]12O)[C@H]1[C@@H](C[C@H]3C)C1(C)C | 114% | 74% | 20% | 246 nM | 213 nM | 6.1 nM | 77% | 406000 nM | –
20 | – | CCCCCCCCCC(=O)O[C@H]1C(C)=C[C@]23C(=O)[C@@H](C=C(CO)[C@@H](O)[C@]12O)[C@H]1[C@@H](C[C@H]3C)C1(C)C | 137% | 94% | – | 8 nM | 11 nM | 10 nM | 96% | 117000 nM | 5.3 nM
21 | – | C/C=C(/C)C(=O)O[C@H]1C(C)=C[C@]23C(=O)[C@@H](C=C(CO)[C@@H](OC)[C@]12O)[C@H]1[C@@H](C[C@H]3C)C1(C)C | 119% | – | > 95% | 738 nM | 748 nM | 281 nM | 131% | – | –
22 | – | CC1=C[C@]23C(=O)[C@@H](C=C(CO)[C@@H](O)[C@]2(O)[C@H]1OC(=O)c1ccccc1)[C@H]1[C@@H](C[C@H]3C)C1(C)C | 110% | 54% | 30% | 182 nM | 88 nM | 6 nM | 60% | – | –
23 | – | CC1=C[C@]23C(=O)[C@@H](C=C(CO)[C@@H](O)[C@]2(O)[C@H]1OC(=O)C1CCCC1)[C@H]1[C@@H](C[C@H]3C)C1(C)C | 107% | 54% | 30% | 69 nM | 65 nM | 6.5 nM | 58% | – | –
24 | – | CC1=C[C@]23C(=O)[C@@H](C=C(CO)[C@@H](O)[C@]2(O)[C@H]1OC(=O)C1=CCCCC1)[C@H]1[C@@H](C[C@H]3C)C1(C)C | 99% | 45% | 60% | 10000 nM | 10000 nM | 6.7 nM | 42% | – | –
25 | – | CO/N=C(/C(=O)O[C@H]1C(C)=C[C@]23C(=O)[C@@H](C=C(CO)[C@@H](O)[C@]12O)[C@H]1[C@@H](C[C@H]3C)C1(C)C)c1ccccc1 | 117% | 45% | 55% | 10000 nM | 10000 nM | 28 nM | 47% | – | –
